Measured values: ChEMBL document CHEMBL1687707, “Changes in the plasmodial surface anion channel reduce leupeptin uptake and can confer drug resistance in Plasmodium falciparum-infected erythrocytes” (Antimicrob Agents Chemother, 2008)
Active and inactive are the calls of the source. No cut-off for these calls is given here.

Legend:
[1] = Inhibition of single PSAC in erythrocytes infected with Plasmodium falciparum HB3 at 100 to 5000 uM by cell attached patch clamp method; format: cell-based
Summary of the method: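 Cell-attached patch-clamp recordings were made on trophozoite-stage infected erythrocytes. Bath and pipette solutions were symmetric: 1,000 mM choline chloride, 115 mM NaCl, 10 mM MgCl₂, 5 mM CaCl₂ and 20 mM sodium HEPES, pH 7.4.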

[2] = Inhibition of PSAC-mediated sorbitol uptake in erythrocytes infected with Plasmodium falciparum HB3 at 100 to 5000 uM by osmotic lysis half-time determination assay; format: cell-based
Summary of the method: (§1)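 Percoll-sorbitol-enriched trophozoite-infected cells were washed in PBS, then suspended at 0.5% hematocrit in 280 mM sorbitol, 20 mM sodium HEPES and 0.1 mg/ml BSA, pH 7.4, with PSAC antagonists. Osmotic lysis kinetics gave half-times, and K0.5 was fitted by nonlinear least squares.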

[3] = Inhibition of PSAC-mediated sorbitol uptake in erythrocytes infected with leupeptin resistant-Plasmodium falciparum HB3-leuR1 by osmotic lysis half-time determination assay; format: cell-based
[4] = Inhibition of single PSAC in erythrocytes infected with leupeptin resistant-Plasmodium falciparum HB3-leuR1 cell attached patch clamp method; format: cell-based
[5] = system: Plasmodium falciparum; experiment: Antimicrobial activity against wild type Plasmodium falciparum HB3 infected in erythrocytes assessed as growth inhibition after 72 hrs by SYBR Green I-based fluorescence assay; format: functional, organism-based; conditions: HB3, 72 h
[6] = system: Plasmodium falciparum; experiment: Antimicrobial activity against leupeptin resistant-Plasmodium falciparum HB3-leuR1 mutant infected in erythrocytes assessed as growth inhibition after 72 hrs by SYBR Green I-based fluorescence assay; format: functional, organism-based; conditions: HB3-leuR1, 72 h
Summary of the method: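 Sorbitol-synchronized cultures seeded at 0.2–0.5% parasitemia, 5% hematocrit in RPMI 1640/25 mM HEPES/2% serum/hypoxanthine. Incubated 72 h at 37°C in 5% O₂-5% CO₂. Freeze-thaw, then SYBR green I, 30 min dark, fluorescence 485/528 nm. Triplicate means with background subtracted (20 μM chloroquine-killed cultures). IC50 by nonlinear fit, three or more experiments.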

[7] = system: Plasmodium falciparum; experiment: Antimicrobial activity against leupeptin resistant-Plasmodium falciparum HB3-leuR1 mutant infected in erythrocytes assessed as growth inhibition after 5 days by SYBR Green I-based fluorescence assay; conditions: HB3-leuR1, 5 days
[8] = system: Plasmodium falciparum; experiment: Antimicrobial activity against wild type Plasmodium falciparum HB3 infected in erythrocytes assessed as growth inhibition after 5 days by SYBR Green I-based fluorescence assay; conditions: HB3, 5 days
[9] = biological target: Cysteine protease falcipain-3 (Plasmodium falciparum, UniProt Q9NAW4); experiment: Inhibition of Cysteine protease falcipain-3 in Plasmodium falciparum HB3-leuR1 mutant infected erythrocytes by Z-Phe-Arg-AMC substrate hydrolysis assay
Summary of the method: (§2)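 Soluble extracts from trophozoite-infected erythrocytes enriched to 95–99% parasitemia (Percoll-sorbitol). Adjusted to 40 μg/ml protein in 0.1 M sodium acetate pH 5.5 with 10 mM DTT, with or without leupeptin. Prewarmed to 37°C; 50 μM Z-Phe-Arg-AMC added; fluorescence 353/442 nm read every 2 min. Rates by regression over 10–90 min, triplicate. K0.5 fit with Hill coefficient 1.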

[10] = system: Plasmodium falciparum; experiment: Induction of parasite morphology changes in wild type Plasmodium falciparum HB3 infected in erythrocytes assessed as occurrence of enlarged digestive vacuoles by transmission electron microscopy; format: functional, organism-based
Summary of the method: (§3)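 For electron microscopy, infected erythrocytes were cultured with 100 μM leupeptin for 6 h. They were fixed overnight at 4°C in 2.5% glutaraldehyde/4% paraformaldehyde in 0.1 M cacodylate pH 7.4, postfixed in osmium tetroxide/ferricyanide and stained with uranyl acetate. Samples were Spurr-embedded, and thin sections were lead/uranyl stained and imaged at 80 kV.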

[11] = system: Plasmodium falciparum; experiment: Induction of parasite morphology changes in leupeptin resistant-Plasmodium falciparum HB3-leuR1 mutant infected in erythrocytes assessed as occurrence of enlarged digestive vacuoles by transmission electron microscopy; format: functional, organism-based
[12] = biological target: T1, Falcipain 2 (Plasmodium falciparum) (UniProt Q9N6S8); experiment: Inhibition of Cysteine protease falcipain-2 in Plasmodium falciparum HB3 infected erythrocytes assessed as slowing of substrate hydrolysis by Z-Phe-Arg-AMC substrate hydrolysis assay; summary of the method: as §2
T1 sequence (whole entry): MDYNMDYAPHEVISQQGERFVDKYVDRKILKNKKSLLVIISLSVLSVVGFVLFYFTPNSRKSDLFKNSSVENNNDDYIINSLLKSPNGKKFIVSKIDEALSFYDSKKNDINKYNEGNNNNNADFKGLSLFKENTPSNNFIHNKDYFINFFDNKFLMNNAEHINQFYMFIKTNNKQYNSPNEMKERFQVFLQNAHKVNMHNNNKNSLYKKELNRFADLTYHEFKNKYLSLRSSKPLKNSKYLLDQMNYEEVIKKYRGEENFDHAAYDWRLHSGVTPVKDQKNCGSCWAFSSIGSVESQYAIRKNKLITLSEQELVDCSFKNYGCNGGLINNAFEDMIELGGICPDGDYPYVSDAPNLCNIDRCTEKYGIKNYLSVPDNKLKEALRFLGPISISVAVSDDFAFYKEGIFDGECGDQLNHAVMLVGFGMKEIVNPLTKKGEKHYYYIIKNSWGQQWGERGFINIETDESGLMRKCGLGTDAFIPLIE

[13] = biological target: T2, Cysteine protease falcipain-3 (Plasmodium falciparum) (UniProt Q9NAW4); experiment: Inhibition of Cysteine protease falcipain-3 in Plasmodium falciparum HB3 infected erythrocytes assessed as slowing of substrate hydrolysis by Z-Phe-Arg-AMC substrate hydrolysis assay; summary of the method: as §2
T2 sequence (whole entry): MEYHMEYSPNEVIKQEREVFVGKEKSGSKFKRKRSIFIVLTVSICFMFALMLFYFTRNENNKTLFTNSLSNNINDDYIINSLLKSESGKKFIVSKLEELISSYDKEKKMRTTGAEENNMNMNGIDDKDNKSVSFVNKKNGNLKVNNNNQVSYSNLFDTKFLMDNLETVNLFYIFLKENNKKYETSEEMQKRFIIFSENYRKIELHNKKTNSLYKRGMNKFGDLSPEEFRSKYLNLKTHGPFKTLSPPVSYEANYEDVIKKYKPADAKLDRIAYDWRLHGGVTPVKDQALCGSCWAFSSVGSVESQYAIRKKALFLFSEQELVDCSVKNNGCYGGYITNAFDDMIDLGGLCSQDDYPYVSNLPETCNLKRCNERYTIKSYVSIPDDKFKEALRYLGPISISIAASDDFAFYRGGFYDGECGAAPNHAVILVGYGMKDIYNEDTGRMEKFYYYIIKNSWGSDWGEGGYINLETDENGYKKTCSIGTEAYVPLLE

[14] = system: Plasmodium falciparum; experiment: Antimicrobial activity against leupeptin resistant-Plasmodium falciparum HB3-leuR1 mutant infected in erythrocytes assessed as growth inhibition after 72 hrs in presence of PSAC antagonist NPF1 by SYBR Green I-based fluorescence assay; format: functional, organism-based
Summary of the method: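 SYBR green I growth assay for 72 h at 37°C using serial dilutions of several fixed molar ratios of leupeptin and NPF-1. IC50 of each agent interpolated for each ratio and plotted as an isobologram. Background subtracted using chloroquine-killed cultures.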

[15] = Inhibition of PSAC-mediated sorbitol uptake in erythrocytes infected with leupeptin resistant-Plasmodium falciparum HB3-leuR1 at 50 uM; format: cell-based
[16] = (§4) Activity of PSAS assessed as channel-mediated drug uptake measured by inhibition of papain-mediated substrate hydrolysis by Plasmodium falciparum HB3 infected erythrocyte cytosol harvested from cells incubated at 40 uM for 15 mins by Z-Phe-Arg-AMC substrate hydrolysis assay
Summary of the method: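 They were counted, then lysed at 20% hematocrit with 0.05% saponin. Cytosol from 10⁸ cells went into pH 5.5 acetate with 10 mM DTT and 150 ng/ml papain, then 50 μM Z-Phe-Arg-AMC. Rates came from 353/442 nm readings over 10 min; four experiments.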

[17] = biological target: T3, Falcipain 2 (Plasmodium falciparum, UniProt Q9N6S8); experiment: Inhibition of Cysteine protease falcipain-2 in Plasmodium falciparum HB3 infected erythrocytes by Z-Phe-Arg-AMC substrate hydrolysis assay
T3 sequence (Q9N6S8 whole entry): T1 sequence (whole entry)
Summary of the method: (§5)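 Soluble extracts came from trophozoite-infected cells enriched to 95–99% parasitemia. They were set at 40 μg/ml protein in 0.1 M sodium acetate pH 5.5 with 10 mM DTT and leupeptin, prewarmed to 37°C, then given 50 μM Z-Phe-Arg-AMC. Fluorescence (353/442 nm) was read every 2 min, with rates regressed over 10–90 min and triplicate means. K0.5 came from a 1:1 fit; n=4.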

[18] = as §4, with “mins in presence og PSAC antagonist NPF1” for “mins”; format: functional
Summary of the method: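 Erythrocyte cytosol was released with 0.05% saponin, and 10⁸-cell equivalents were incubated with 150 ng/ml papain and 10 mM DTT at pH 5.5. Z-Phe-Arg-AMC (50 μM) hydrolysis was read every 2 min for 10 min, given as percent inhibition; four experiments.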

[19] = system: Plasmodium falciparum; experiment: Reduction in hemozoin production in leupeptin resistant-Plasmodium falciparum HB3-leuR1 mutant infected in erythrocytes at 50 uM for 18 hrs by absorbance scan at 400 nm
[20] = system: Plasmodium falciparum; experiment: Reduction in formation of hemozoin crystals in leupeptin resistant-Plasmodium falciparum HB3-leuR1 mutant infected in erythrocytes at 100 uM for 6 hrs by transmission electron microscopy; format: functional, organism-based
Summary of the method: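 Infected erythrocytes cultured with 100 μM leupeptin for 6 h. Fixed overnight at 4°C in 2.5% glutaraldehyde-4% paraformaldehyde in cacodylate pH 7.4. Postfixed in osmium tetroxide-ferricyanide, stained with uranyl acetate, embedded in Spurr's resin. Thin sections stained with uranyl acetate/lead citrate and imaged at 80 kV.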

[21] = system: Plasmodium falciparum; experiment: Reduction in hemozoin production in wild type Plasmodium falciparum HB3 infected in erythrocytes at 50 uM for 18 hrs by absorbance scan at 400 nm
[22] = biological target: T1, Falcipain 2 (Plasmodium falciparum); experiment: Inhibition of Cysteine protease falcipain-2 in Plasmodium falciparum HB3-leuR1 mutant infected erythrocytes assessed as slowing of substrate hydrolysis by Z-Phe-Arg-AMC substrate hydrolysis assay; summary of the method: as §2
[23] = Activity of PSAS assessed as channel-mediated drug uptake measured by inhibition of papain-mediated substrate hydrolysis by leupeptin resistant-Plasmodium falciparum HB3-leuR1 infected erythrocyte cytosol harvested from cells incubated at 40 uM for 15 mins by Z-Phe-Arg-AMC substrate hydrolysis assay
[24] = biological target: T2, Cysteine protease falcipain-3 (Plasmodium falciparum); experiment: Inhibition of Cysteine protease falcipain-3 in Plasmodium falciparum HB3-leuR1 mutant infected erythrocytes assessed as slowing of substrate hydrolysis by Z-Phe-Arg-AMC substrate hydrolysis assay; summary of the method: as §2
[25] = system: Plasmodium falciparum; experiment: Reduction in formation of hemozoin crystals in wild type Plasmodium falciparum HB3 infected in erythrocytes at 100 uM for 6 hrs by transmission electron microscopy; format: functional, organism-based; summary of the method: as §3
[26] = biological target: T4, Cysteine protease falcipain-3 (Plasmodium falciparum, UniProt Q9NAW4); experiment: Inhibition of Cysteine protease falcipain-3 in Plasmodium falciparum HB3 infected erythrocytes by Z-Phe-Arg-AMC substrate hydrolysis assay; summary of the method: as §5
T4 sequence (Q9NAW4 whole entry): T2 sequence (whole entry)

[27] = Inhibition of PSAC-mediated sorbitol uptake in erythrocytes infected with Plasmodium falciparum HB3 at 50 uM; format: cell-based; summary of the method: as §1
[28] = biological target: Falcipain 2 (Plasmodium falciparum, UniProt Q9N6S8); experiment: Inhibition of Cysteine protease falcipain-2 in Plasmodium falciparum HB3-leuR1 mutant infected erythrocytes by Z-Phe-Arg-AMC substrate hydrolysis assay; summary of the method: as §2

## O=C(CCc1ccc(O)cc1)c1c(O)cc(O)cc1O[C@@H]1O[C@H](CO)[C@@H](O)[C@H](O)[C@H]1O [PHLORIZIN]
[1]
  IC50: 17000 nM
[2]
  inhibition: Active
[3]
  inhibition: inactive
[4]
  IC50: 340000 nM

## C=C[C@H]1CN2CC[C@H]1C[C@H]2[C@H](O)c1ccnc2ccc(OC)cc12 [QUININE]
[5]
  IC50: 77.1 nM
[6]
  IC50: 74 nM

## CN(CC[C@H](N)CC(=O)N[C@H]1C=C[C@H](n2ccc(N)nc2=O)O[C@@H]1C(=O)O)C(=N)N [BLASTICIDIN_S]
[7]
  IC50: 1150 nM
[8]
  IC50: 430 nM

## C[C@@H]1CC[C@H]2[C@@H](C)C(=O)O[C@@H]3O[C@@]4(C)CC[C@@H]1[C@]32OO4 [ARTEMISININ]
[5]
  IC50: 8.36 nM
[6]
  IC50: 7.71 nM

## CC(=O)N[C@@H](CC(C)C)C(=O)N[C@@H](CC(C)C)C(=O)N[C@H](C=O)CCCNC(=N)N [LEUPEPTIN]
[9]
  IC50: 98 nM
[10]
  Activity: Active
[11]
  Activity: inactive
[12]
  inhibition: Active
[13]
  inhibition: Active
[14]
  growth inhibition (GI): inactive
[7]
  IC50: 74000 nM
[8]
  IC50: 18000 nM
[15]
  inhibition: inactive
[16]
  Activity: Active
[17]
  IC50: 87 nM
[18]
  Activity: inactive
[19]
  Activity: inactive
[20]
  Activity: inactive
[21]
  Activity: Active
[22]
  inhibition: Active
[23]
  Activity: inactive
[24]
  inhibition: Active
[25]
  Activity: Active
[26]
  IC50: 87 nM
[27]
  inhibition: inactive
[28]
  IC50: 98 nM

## CC(C)C[C@H](NC(=O)[C@H]1O[C@@H]1C(=O)O)C(=O)NCCCCN=C(N)N [E-64]
[7]
  IC50: 5880 nM
[8]
  IC50: 3690 nM

## CC(C)CC(=O)N[C@H](C(=O)N[C@H](C(=O)N[C@@H](CC(C)C)[C@@H](O)CC(=O)N[C@@H](C)C(=O)N[C@@H](CC(C)C)[C@@H](O)CC(=O)O)C(C)C)C(C)C [PEPSTATIN]
[7]
  IC50: 29400 nM
[8]
  IC50: 39200 nM
